Measurements reported in ChEMBL document CHEMBL1649282, “OXA-143, a novel carbapenem-hydrolyzing class D beta-lactamase in Acinetobacter baumannii” (2009).
Values after ≈ are worked out from the molar mass of the structure shown.

Legend:
Assay type in all cases: functional
Acinetobacter baumannii [1] = assay: Antimicrobial activity against Acinetobacter baumannii ATCC 19606 harboring plasmid PH98 by Etest method in presence of 4 ug/ml beta-lactamase inhibitor clavulanic acid; settings: ATCC 19606 = CIP 70.34 = JCM 6841
How it was run: (§1)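 MICs of β-lactams determined by Etest following the manufacturer's instructions. Reference strains A. baumannii ATCC 19606 and E. coli TOP10 were tested alongside transformants carrying the cloned blaOXA-143: ATCC 19606 with pPH98 and TOP10 with pPH-1. For pPH-1 constructs, TOP10 transformants were selected on 50 μg/ml amoxicillin plus 30 μg/ml kanamycin.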

Escherichia coli [2] = assay: Antimicrobial activity against Escherichia coli TOP10 harboring plasmid PH1 by Etest method in presence of 4 ug/ml beta-lactamase inhibitor clavulanic acid; how it was run: as §1
Acinetobacter baumannii [3] = assay: Antimicrobial activity against Acinetobacter baumannii ATCC 19606 by Etest method; settings: ATCC 19606 = CIP 70.34 = JCM 6841; how it was run: as §1
Escherichia coli [4] = assay: Antimicrobial activity against Escherichia coli TOP10 by Etest method; how it was run: as §1
Acinetobacter baumannii [5] = assay: Antimicrobial activity against Acinetobacter baumannii ATCC 19606 harboring plasmid PH98 by Etest method; settings: ATCC 19606 = CIP 70.34 = JCM 6841; how it was run: as §1
Escherichia coli [6] = assay: Antimicrobial activity against Escherichia coli TOP10 harboring plasmid PH1 by Etest method; how it was run: as §1
Acinetobacter baumannii [7] = assay: Antimicrobial activity against Acinetobacter baumannii […] by Etest method
How it was run: (§2)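 Etest MICs were read following the manufacturer's instructions. A. baumannii 135040 is a blood-culture clinical isolate from a Brazilian ICU (2004); A. baumannii ATCC 19606 served as the reference strain.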

Acinetobacter baumannii [8] = assay: Antimicrobial activity against Acinetobacter baumannii ATCC 19606 by Etest method in presence of 4 ug/ml beta-lactamase inhibitor clavulanic acid; settings: ATCC 19606 = CIP 70.34 = JCM 6841; how it was run: as §2
Acinetobacter baumannii [9] = assay: Antimicrobial activity against Acinetobacter baumannii […] by Etest method in presence of 4 ug/ml beta-lactamase inhibitor clavulanic acid; how it was run: as §2
Escherichia coli [10] = assay: Antimicrobial activity against Escherichia coli TOP10 by Etest method in presence of 4 ug/ml beta-lactamase inhibitor clavulanic acid
How it was run: (§3)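 Susceptibility was read by Etest, following the manufacturer's instructions. E. coli TOP10 without plasmid served as the reference host strain.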

Acinetobacter baumannii [11] = assay: Antimicrobial activity against Acinetobacter baumannii ATCC 19606 harboring plasmid PH98 by Etest method in presence of 4 ug/ml beta-lactamase inhibitor Tazobactam; settings: ATCC 19606 = CIP 70.34 = JCM 6841
How it was run: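 Susceptibility by Etest, run according to the manufacturer's instructions. The recipient strain is A. baumannii ATCC 19606 carrying recombinant plasmid pPH98. The same strain without the plasmid served as the reference. MICs for this strain were also determined by agar dilution following CLSI guidelines.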

Escherichia coli [12] = assay: Antimicrobial activity against Escherichia coli TOP10 by Etest method in presence of 4 ug/ml beta-lactamase inhibitor Tazobactam; how it was run: as §3
Escherichia coli [13] = assay: Antimicrobial activity against Escherichia coli TOP10 harboring plasmid PH1 by Etest method in presence of 4 ug/ml beta-lactamase inhibitor Tazobactam
How it was run: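 Susceptibility was read by Etest, following the manufacturer's instructions. The test strain was E. coli TOP10 carrying recombinant plasmid pPH-1, which expresses blaOXA-143 from A. baumannii clinical isolate 135040 at a high level. The gene was introduced by Zero Blunt TOPO cloning, and transformants were selected on 50 μg/ml amoxicillin plus 30 μg/ml kanamycin.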

Acinetobacter baumannii [14] = assay: Antimicrobial activity against Acinetobacter baumannii ATCC 19606 by Etest method in presence of 4 ug/ml beta-lactamase inhibitor Tazobactam; settings: ATCC 19606 = CIP 70.34 = JCM 6841; how it was run: as §2
Acinetobacter baumannii [15] = assay: Antimicrobial activity against Acinetobacter baumannii […] by Etest method in presence of 4 ug/ml beta-lactamase inhibitor Tazobactam; how it was run: as §2

| SMILES | MIC (Acinetobacter baumannii [1]) [µg/mL] | MIC (Escherichia coli [2]) [µg/mL] | MIC (Acinetobacter baumannii [3]) [µg/mL] | MIC (Escherichia coli [4]) [µg/mL] | MIC (Acinetobacter baumannii [5]) [µg/mL] | MIC (Escherichia coli [6]) [µg/mL] | MIC (Acinetobacter baumannii [7]) [µg/mL] | MIC (Acinetobacter baumannii [8]) [µg/mL] | MIC (Acinetobacter baumannii [9]) [µg/mL] | MIC (Escherichia coli [10]) [µg/mL] | MIC (Acinetobacter baumannii [11]) [µg/mL] | MIC (Escherichia coli [12]) [µg/mL] | MIC (Escherichia coli [13]) [µg/mL] | MIC (Acinetobacter baumannii [14]) [µg/mL] | MIC (Acinetobacter baumannii [15]) [µg/mL] |
| --- | --- | --- | --- | --- | --- | --- | --- | --- | --- | --- | --- | --- | --- | --- | --- |
| CC1(C)S[C@@H]2[C@H](NC(=O)[C@H](N)c3ccc(O)cc3)C(=O)N2[C@H]1C(=O)O [AMOXICILLIN] | > 256 | > 512 | 32 (≈ 87.6 µM) | 4 (≈ 10.9 µM) | > 256 | > 512 | > 256 | 8 | > 256 | 4 | – | – | – | – | – |
| CO/N=C(\C(=O)N[C@@H]1C(=O)N2C(C(=O)[O-])=C(C[N+]3(C)CCCC3)CS[C@H]12)c1csc(N)n1 [CEFEPIME] | – | – | 1 (≈ 2.08 µM) | – | 2 (≈ 4.16 µM) | 0.12 (≈ 0.25 µM) | 4 (≈ 8.32 µM) | – | – | – | – | – | – | – | – |
| CO/N=C(\C(=O)N[C@@H]1C(=O)N2C(C(=O)O)=C(COC(C)=O)CS[C@H]12)c1csc(N)n1 [CEFOTAXIME] | – | – | 8 (≈ 17.6 µM) | 0.12 (≈ 0.263 µM) | 16 (≈ 35.1 µM) | 0.12 (≈ 0.263 µM) | > 256 | – | – | – | – | – | – | – | – |
| CC(C)(O/N=C(\C(=O)N[C@@H]1C(=O)N2C(C(=O)[O-])=C(C[n+]3ccccc3)CS[C@H]12)c1csc(N)n1)C(=O)O [CEFTAZIDIME] | – | – | 2 (≈ 3.66 µM) | 0.06 (≈ 0.11 µM) | 2 (≈ 3.66 µM) | 0.12 (≈ 0.22 µM) | 256 (≈ 468 µM) | – | – | – | – | – | – | – | – |
| C[C@@H](O)[C@H]1C(=O)N2C(C(=O)O)=C(SCCNC=N)C[C@H]12 [IMIPENEM ANHYDROUS] | – | – | 0.19 (≈ 0.635 µM) | – | 32 (≈ 107 µM) | 2 (≈ 6.68 µM) | > 32 | – | – | – | – | – | – | – | – |
| C[C@@H](O)[C@H]1C(=O)N2C(C(=O)O)=C(S[C@@H]3CN[C@H](C(=O)N(C)C)C3)[C@H](C)[C@H]12 [MEROPENEM] | – | – | 0.19 (≈ 0.495 µM) | 0.12 (≈ 0.313 µM) | 32 (≈ 83.4 µM) | 2 (≈ 5.22 µM) | > 32 | – | – | – | – | – | – | – | – |
| CCN1CCN(C(=O)N[C@@H](C(=O)N[C@@H]2C(=O)N3[C@@H]2SC(C)(C)[C@@H]3C(=O)O)c2ccccc2)C(=O)C1=O [PIPERACILLIN] | – | – | 4 (≈ 7.73 µM) | 1 (≈ 1.93 µM) | 16 (≈ 30.9 µM) | 8 (≈ 15.5 µM) | > 256 | – | – | – | 8 | 0.5 | 2 | 4 | > 256 |
| CC1(C)S[C@@H]2[C@H](NC(=O)[C@H](C(=O)O)c3ccsc3)C(=O)N2[C@H]1C(=O)O [TICARCILLIN] | – | – | 4 (≈ 10.4 µM) | 4 (≈ 10.4 µM) | > 256 | 128 (≈ 333 µM) | > 256 | – | – | – | – | – | – | – | – |
